Data from ChEMBL document CHEMBL4387724, “2-Pyridineformamide N(4)-ring incorporated thiosemicarbazones inhibit MCF-7 cells by inhibiting JNK pathway” (Bioorg Med Chem Lett, 2019).

Legend:
A-431 [1] = assay: Cytotoxicity against human A431 cells assessed as reduction in cell growth at 3 uM incubated for 72 hrs by MTT assay relative to control; type: functional; conditions: A-431, 72 h, read-out: GI
How it was run: (§1)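 Cells grown in DMEM with 10% FBS and penicillin-streptomycin at 37 °C, 5% CO2, seeded at 3000 cells/well and attached overnight. Screening series given at 1, 3, 10, 100 μM; follow-up agent at 100 nM–3 μM; both 72 h, with 0.1% DMSO vehicle. MTT (5 mg/mL stock) added for 3 h at 37 °C, formazan dissolved in DMSO, absorbance read at 570 nm. Viability expressed as % of DMSO-treated wells from replicates.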

MCF7 [2] = assay: Cytotoxicity against human MCF7 cells assessed as reduction in cell growth incubated for 72 hrs by MTT assay; type: functional, cell-based; conditions: MCF7, 72 h; how it was run: as §1
A-375 [3] = assay: Cytotoxicity against human A375 cells assessed as reduction in cell growth at 10 uM incubated for 72 hrs by MTT assay relative to control; type: functional; conditions: A-375, 72 h, read-out: GI; how it was run: as §1
A-431 [4] = assay: Cytotoxicity against human A431 cells assessed as reduction in cell growth at 30 uM incubated for 72 hrs by MTT assay relative to control; type: functional; conditions: A-431, 72 h, read-out: GI
HeLa [5] = assay: Cytotoxicity against human HeLa cells assessed as reduction in cell growth at 10 uM incubated for 72 hrs by MTT assay relative to control; type: functional; conditions: read-out: GI; how it was run: as §1
A-431 [6] = assay: Cytotoxicity against human A431 cells assessed as reduction in cell growth at 1 uM incubated for 72 hrs by MTT assay relative to control; type: functional; conditions: A-431, 72 h, read-out: GI; how it was run: as §1
MCF7 [7] = assay: Cytotoxicity against human MCF7 cells assessed as reduction in cell growth at 30 uM incubated for 72 hrs by MTT assay relative to control; type: functional; conditions: MCF7, 72 h, read-out: GI
A-375 [8] = assay: Cytotoxicity against human A375 cells assessed as reduction in cell growth at 1 uM incubated for 72 hrs by MTT assay relative to control; type: functional; conditions: A-375, 72 h, read-out: GI; how it was run: as §1
A-375 [9] = assay: Cytotoxicity against human A375 cells assessed as reduction in cell growth at 3 uM incubated for 72 hrs by MTT assay relative to control; type: functional; conditions: A-375, 72 h, read-out: GI; how it was run: as §1
HeLa [10] = assay: Cytotoxicity against human HeLa cells assessed as reduction in cell growth incubated for 72 hrs by MTT assay; type: functional, cell-based; how it was run: as §1
MCF7 [11] = assay: Cytotoxicity against human MCF7 cells assessed as reduction in cell growth at 1 uM incubated for 72 hrs by MTT assay relative to control; type: functional; conditions: MCF7, 72 h, read-out: GI; how it was run: as §1
A-431 [12] = assay: Cytotoxicity against human A431 cells assessed as reduction in cell growth at 10 uM incubated for 72 hrs by MTT assay relative to control; type: functional; conditions: A-431, 72 h, read-out: GI; how it was run: as §1
A-375 [13] = assay: Cytotoxicity against human A375 cells assessed as reduction in cell growth incubated for 72 hrs by MTT assay; type: functional, cell-based; conditions: A-375, 72 h; how it was run: as §1
HeLa [14] = assay: Cytotoxicity against human HeLa cells assessed as reduction in cell growth at 1 uM incubated for 72 hrs by MTT assay relative to control; type: functional; conditions: read-out: GI; how it was run: as §1
A-431 [15] = assay: Cytotoxicity against human A431 cells assessed as reduction in cell growth at 100 uM incubated for 72 hrs by MTT assay relative to control; type: functional; conditions: A-431, 72 h, read-out: GI; how it was run: as §1
A-375 [16] = assay: Cytotoxicity against human A375 cells assessed as reduction in cell growth at 100 uM incubated for 72 hrs by MTT assay relative to control; type: functional; conditions: A-375, 72 h, read-out: GI; how it was run: as §1
HeLa [17] = assay: Cytotoxicity against human HeLa cells assessed as reduction in cell growth at 100 uM incubated for 72 hrs by MTT assay relative to control; type: functional; conditions: read-out: GI; how it was run: as §1
HeLa [18] = assay: Cytotoxicity against human HeLa cells assessed as reduction in cell growth at 30 uM incubated for 72 hrs by MTT assay relative to control; type: functional; conditions: read-out: GI
MCF7 [19] = assay: Cytotoxicity against human MCF7 cells assessed as reduction in cell growth at 10 uM incubated for 72 hrs by MTT assay relative to control; type: functional; conditions: MCF7, 72 h, read-out: GI; how it was run: as §1
HeLa [20] = assay: Cytotoxicity against human HeLa cells assessed as reduction in cell growth at 3 uM incubated for 72 hrs by MTT assay relative to control; type: functional; conditions: read-out: GI; how it was run: as §1
MCF7 [21] = assay: Cytotoxicity against human MCF7 cells assessed as reduction in cell growth at 100 uM incubated for 72 hrs by MTT assay relative to control; type: functional; conditions: MCF7, 72 h, read-out: GI; how it was run: as §1
MCF7 [22] = assay: Cytotoxicity against human MCF7 cells assessed as reduction in cell growth at 3 uM incubated for 72 hrs by MTT assay relative to control; type: functional; conditions: MCF7, 72 h, read-out: GI; how it was run: as §1
A-375 [23] = assay: Cytotoxicity against human A375 cells assessed as reduction in cell growth at 30 uM incubated for 72 hrs by MTT assay relative to control; type: functional; conditions: A-375, 72 h, read-out: GI
A-431 [24] = assay: Cytotoxicity against human A431 cells assessed as reduction in cell growth incubated for 72 hrs by MTT assay; type: functional, cell-based; conditions: A-431, 72 h; how it was run: as §1

Structure (SMILES) | inhibition of growth at 3 µM (A-431 [1]) | IC50 (MCF7 [2]) | inhibition of growth at 10 µM (A-375 [3]) | inhibition of growth at 30 µM (A-431 [4]) | inhibition of growth at 10 µM (HeLa [5]) | inhibition of growth at 1 µM (A-431 [6]) | inhibition of growth at 30 µM (MCF7 [7]) | inhibition of growth at 1 µM (A-375 [8]) | inhibition of growth at 3 µM (A-375 [9]) | IC50 (HeLa [10]) | inhibition of growth at 1 µM (MCF7 [11]) | inhibition of growth at 10 µM (A-431 [12]) | IC50 (A-375 [13]) | inhibition of growth at 1 µM (HeLa [14]) | inhibition of growth at 100 µM (A-431 [15]) | inhibition of growth at 100 µM (A-375 [16]) | inhibition of growth at 100 µM (HeLa [17]) | inhibition of growth at 30 µM (HeLa [18]) | inhibition of growth at 10 µM (MCF7 [19]) | inhibition of growth at 3 µM (HeLa [20]) | also measured
N/C(=N\NC(=S)N1CCSCC1)c1ccccn1 | 37.2% | 8800 nM | 83.9% | 81.3% | 54.5% | 31.7% | 72.6% | 34% | 80% | 7800 nM | 16.3% | 61.4% | 760 nM | 25.1% | 80.8% | 87.8% | 88.7% | 80.6% | 54.3% | 39.7% | inhibition of growth at 100 µM (MCF7 [21]): 72.4%; inhibition of growth at 3 µM (MCF7 [22]): 29%; inhibition of growth at 30 µM (A-375 [23]): 86%; IC50 (A-431 [24]): 6700 nM
Cc1cccc(/C(N)=N/NC(=S)N2CCCC2)n1 | 47.2% | 61800 nM | 55.9% | 72.2% | 79.2% | 21% | 40.1% | 13.6% | 51.3% | 2700 nM | 17.4% | 67.6% | 2900 nM | 8.7% | 86.8% | 66.3% | 80.1% | 74.5% | 38.2% | 56.8% | inhibition of growth at 100 µM (MCF7 [21]): 61.8%; inhibition of growth at 3 µM (MCF7 [22]): 26.6%; inhibition of growth at 30 µM (A-375 [23]): 60.8%; IC50 (A-431 [24]): 4000 nM
N/C(=N\NC(=S)N1CCCCCC1)c1ccccn1 | 50.3% | 2600 nM | 86.5% | 72.3% | 67.4% | 18.8% | 76.5% | 67% | 78.6% | 6000 nM | 25.3% | 67% | 740 nM | 21.3% | 77.5% | 89% | 88.7% | 82.9% | 62.2% | 36.6% | inhibition of growth at 100 µM (MCF7 [21]): 84%; inhibition of growth at 3 µM (MCF7 [22]): 56%; inhibition of growth at 30 µM (A-375 [23]): 90%; IC50 (A-431 [24]): 3000 nM
Cc1cccc(/C(N)=N/NC(=S)N2CCN(c3ccccn3)CC2)n1 | 34.3% | > 100000 nM | 63.3% | 57.4% | 72.8% | 9.2% | 36% | 58.4% | 61.8% | 900 nM | 8.5% | 43% | 850 nM | 51.8% | 78.9% | 83.8% | 86.3% | 86.3% | 20.8% | 72.7% | inhibition of growth at 100 µM (MCF7 [21]): 49.8%; inhibition of growth at 3 µM (MCF7 [22]): 27.1%; inhibition of growth at 30 µM (A-375 [23]): 74.8%; IC50 (A-431 [24]): 19600 nM
